From ChEMBL document CHEMBL2169742, “Design, synthesis, and biological evaluation of novel transrepression-selective liver X receptor (LXR) ligands with 5,11-dihydro-5-methyl-11-methylene-6H-dibenz[b,e]azepin-6-one skeleton” (J Med Chem, 2012)
Calls of active or inactive are those of the source. The rule behind the calls is not given here.

Assays:
[1] = target: T1, Bile acid receptor (Homo sapiens) (UniProt Q96RI1); experiment: Antagonist activity at human Gal4-fused FXR assessed as inhibition of chenodeoxycholic acid-induced luciferase activity at 0.03 to 10 uM by reporter gene assay; format: functional
T1 sequence (whole entry): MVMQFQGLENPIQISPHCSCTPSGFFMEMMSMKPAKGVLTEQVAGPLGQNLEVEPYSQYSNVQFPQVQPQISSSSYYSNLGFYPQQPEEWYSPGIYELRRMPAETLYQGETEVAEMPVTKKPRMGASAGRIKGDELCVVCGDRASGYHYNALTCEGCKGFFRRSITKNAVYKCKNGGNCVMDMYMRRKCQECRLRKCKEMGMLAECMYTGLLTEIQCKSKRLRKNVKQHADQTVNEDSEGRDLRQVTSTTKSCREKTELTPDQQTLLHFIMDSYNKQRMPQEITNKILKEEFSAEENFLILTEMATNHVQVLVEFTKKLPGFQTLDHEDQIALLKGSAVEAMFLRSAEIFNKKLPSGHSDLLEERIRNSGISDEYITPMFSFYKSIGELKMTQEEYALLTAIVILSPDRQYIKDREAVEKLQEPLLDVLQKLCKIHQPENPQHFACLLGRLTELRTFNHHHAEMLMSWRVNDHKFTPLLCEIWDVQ

[2] = target: T2, Oxysterols receptor LXR-beta (Homo sapiens, UniProt P55055); experiment: Transactivational agonist activity at human LXRbeta transfected in HEK293 cells expressing CMX-Gal4N assessed as luciferase activity at 30 uM after 16 hrs by reporter gene assay; format: cell-based; settings: hek293, 16 h
T2 sequence (P55055 whole entry): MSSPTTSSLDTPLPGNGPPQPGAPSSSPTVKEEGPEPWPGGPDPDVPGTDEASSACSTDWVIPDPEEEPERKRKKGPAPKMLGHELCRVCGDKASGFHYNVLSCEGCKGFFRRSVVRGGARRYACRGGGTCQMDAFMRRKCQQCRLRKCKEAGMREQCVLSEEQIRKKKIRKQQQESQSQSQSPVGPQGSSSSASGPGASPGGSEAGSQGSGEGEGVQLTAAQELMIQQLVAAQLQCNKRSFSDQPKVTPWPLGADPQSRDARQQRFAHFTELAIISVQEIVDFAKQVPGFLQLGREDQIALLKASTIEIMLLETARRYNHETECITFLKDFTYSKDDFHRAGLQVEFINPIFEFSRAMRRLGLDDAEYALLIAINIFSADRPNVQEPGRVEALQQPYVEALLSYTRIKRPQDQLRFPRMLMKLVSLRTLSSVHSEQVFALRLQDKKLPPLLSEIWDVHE

[3] = Transrepressional activity at LXR in C57BL/6J mouse peritoneal macrophages assessed as inhibition of LPS-induced IL-1beta mRNA expression at 10 uM incubated for 6 hr prior to LPS-challenge measured after 18 hrs by RT-PCR analysis
In short: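 Thioglycollate-elicited peritoneal macrophages (wild-type C57BL/6J or LXRα-null, 8–10 weeks) were plated at 4 × 10⁶/well and pretreated with compound 6 h before LPS 100 ng/mL. Cells were harvested after 18 h. il-6 and il-1β mRNA were measured by real-time quantitative PCR, normalized to GAPDH.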

[4] = target: T3, Oxysterols receptor LXR-alpha (Homo sapiens) (UniProt Q13133); experiment: Transactivational antagonist activity at human LXRalpha transfected in HEK293 cells coexpressing CMX-Gal4N-NCoR assessed as NCoR recruitment after 16 hrs by reporter gene assay; format: functional, cell-based
T3 sequence (whole entry): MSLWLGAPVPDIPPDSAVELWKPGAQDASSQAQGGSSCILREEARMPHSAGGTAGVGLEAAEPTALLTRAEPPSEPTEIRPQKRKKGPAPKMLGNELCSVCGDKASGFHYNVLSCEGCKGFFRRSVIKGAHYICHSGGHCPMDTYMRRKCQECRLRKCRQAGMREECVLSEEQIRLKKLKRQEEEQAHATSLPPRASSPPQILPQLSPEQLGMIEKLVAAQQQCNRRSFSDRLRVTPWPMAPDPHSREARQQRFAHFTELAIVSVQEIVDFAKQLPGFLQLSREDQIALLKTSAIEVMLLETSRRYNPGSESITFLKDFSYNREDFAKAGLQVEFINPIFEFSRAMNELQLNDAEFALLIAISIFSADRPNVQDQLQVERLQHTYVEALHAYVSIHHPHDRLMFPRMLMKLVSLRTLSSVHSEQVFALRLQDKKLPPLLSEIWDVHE
In short: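 Mammalian two-hybrid in HEK293 cells by calcium phosphate cotransfection: CMX-VP16N-hLXRα, Gal4N-fused SRC1, DRIP205, NCoR or SMRT (15 ng), tk-MH100×4-luc (50 ng) and CMX-β-gal (10 ng). Compound or DMSO added 8 h after transfection for 16 h. Luciferase was normalized to β-galactosidase, in triplicate.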

With `C=C1c2ccccc2C(=O)N(C)c2ccc(CC)cc21` the inhibition [1] was “inactive”, the Activity [2] was “Not Active” and the inhibition [3] was “Active”. For the same compound, the Activity [4] was “Dose-dependent effect”.
